This passage reports MIC results from ChEMBL document CHEMBL3751726, “A stepwise dechlorination/cross-coupling strategy to diversify the vancomycin 'in-chloride'” (2016).

What all share (type): functional
Test [1] deals with Staphylococcus aureus. The test can be described thus: Antimicrobial activity against methicillin-susceptible Staphylococcus aureus ATCC 29213 after 18 to 20 hrs by microdilution method. In a few lines: (§1)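 Standard microtiter plate-based broth microdilution assay. The top concentration tested was 64 µg/mL, so inhibition that was not reached is reported as >64 µg/mL. The strains are methicillin-susceptible S. aureus ATCC 29213 and vancomycin-susceptible E. faecalis MMX 101.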
Background: Dilution methods test growth across graded concentrations, often in twofold steps.

The test system of test [2] is Staphylococcus aureus. The test can be described thus: Antimicrobial activity against methicillin-resistant Staphylococcus aureus MMX 2002 after 18 to 20 hrs by microdilution method.
Test [3] relates to Enterococcus faecalis. The test can be described thus: Antimicrobial activity against vancomycin-susceptible Enterococcus faecalis MMX 101 after 18 to 20 hrs by microdilution method. In a few lines: as §1
Test [4] concerns Enterococcus faecalis. The test can be described thus: Antimicrobial activity against vancomycin-resistant Enterococcus faecalis MMX 202 expressing VanB after 18 to 20 hrs by microdilution method.
Test [5] deals with Enterococcus faecalis. The test can be described thus: Antimicrobial activity against vancomycin-resistant Enterococcus faecalis MMX 486 expressing VanA after 18 to 20 hrs by microdilution method.

In brackets after ≈: the same amount, converted by molar mass.

For the compound `CN[C@@H](CC(C)C)C(=O)N[C@@H]1C(=O)N[C@H](CC(N)=O)C(=O)N[C@@H]2C(=O)N[C@@H]3C(=O)N[C@@H](C(=O)N[C@H](C(=O)O)c4cc(O)cc(O)c4-c4cc3ccc4O)[C@@H](O)c3ccc(c(-c4ccoc4)c3)Oc3cc2cc(c3O[C@H]2O[C@@H](CO)[C@H](O)[C@@H](O)[C@@H]2O[C@H]2C[C@](C)(N)[C@H](O)[C@H](C)O2)Oc2ccc(cc2)[C@@H]1O`, the MIC (usually the least concentration at which growth counts as inhibited) with Staphylococcus aureus [1] was 64 µg/mL (≈ 44.2 µM); with Staphylococcus aureus [2], 64 µg/mL (≈ 44.2 µM); in the test on Enterococcus faecalis [3] it was more than 64 µg/mL; against Enterococcus faecalis [4] it was more than 64 µg/mL; with Enterococcus faecalis [5], more than 64 µg/mL.
Take `CN[C@@H](CC(C)C)C(=O)N[C@@H]1C(=O)N[C@H](CC(N)=O)C(=O)N[C@@H]2C(=O)N[C@@H]3C(=O)N[C@@H](C(=O)N[C@H](C(=O)O)c4cc(O)cc(O)c4-c4cc3ccc4O)[C@@H](O)c3ccc(c(-c4cccc(C(N)=O)c4)c3)Oc3cc2cc(c3O[C@@H]2O[C@H](CO)[C@@H](O)[C@H](O)[C@H]2O[C@H]2C[C@](C)(N)[C@H](O)[C@H](C)O2)Oc2ccc(cc2)[C@@H]1O`: the MIC in the test with Staphylococcus aureus [1], against Staphylococcus aureus [2], in the test on Enterococcus faecalis [3], in the test with Enterococcus faecalis [4] and against Enterococcus faecalis [5] was more than 64 µg/mL in each case.
On to `CN[C@@H](CC(C)C)C(=O)N[C@@H]1C(=O)N[C@H](CC(N)=O)C(=O)N[C@@H]2C(=O)N[C@@H]3C(=O)N[C@@H](C(=O)N[C@H](C(=O)O)c4cc(O)cc(O)c4-c4cc3ccc4O)[C@@H](O)c3ccc(c(Cl)c3)Oc3cc2cc(c3O[C@H]2O[C@@H](CO)[C@H](O)[C@@H](O)[C@@H]2O[C@@H]2C[C@@](C)(N)[C@@H](O)[C@@H](C)O2)Oc2ccc(cc2)[C@@H]1O`, for which the minimal inhibitory concentration (MIC) is 4 µg/mL (≈ 2.83 µM) against Staphylococcus aureus [1]; 4 µg/mL (≈ 2.83 µM) against Staphylococcus aureus [2]; 8 µg/mL (≈ 5.65 µM) in the test with Enterococcus faecalis [3]; 64 µg/mL (≈ 45.2 µM) against Enterococcus faecalis [4]; more than 64 µg/mL in the test on Enterococcus faecalis [5].
Turning to `CN[C@@H](CC(C)C)C(=O)N[C@@H]1C(=O)N[C@H](CC(N)=O)C(=O)N[C@@H]2C(=O)N[C@@H]3C(=O)N[C@@H](C(=O)N[C@H](C(=O)O)c4cc(O)cc(O)c4-c4cc3ccc4O)[C@@H](O)c3ccc(c(-c4ccc(-c5ccccc5)cc4)c3)Oc3cc2cc(c3O[C@@H]2O[C@H](CO)[C@@H](O)[C@H](O)[C@H]2O[C@H]2C[C@](C)(N)[C@H](O)[C@H](C)O2)Oc2ccc(cc2)[C@@H]1O`, the minimal inhibitory concentration (MIC) in the test with Staphylococcus aureus [1], against Staphylococcus aureus [2], against Enterococcus faecalis [3], in the test on Enterococcus faecalis [4] and in the test with Enterococcus faecalis [5] was more than 64 µg/mL in each case.
As for `CN[C@@H](CC(C)C)C(=O)N[C@@H]1C(=O)N[C@H](CC(N)=O)C(=O)N[C@@H]2C(=O)N[C@@H]3C(=O)N[C@@H](C(=O)N[C@H](C(=O)O)c4cc(O)cc(O)c4-c4cc3ccc4O)[C@@H](O)c3ccc(c(-c4cccc(CN)c4)c3)Oc3cc2cc(c3O[C@@H]2O[C@H](CO)[C@@H](O)[C@H](O)[C@H]2O[C@H]2C[C@](C)(N)[C@H](O)[C@H](C)O2)Oc2ccc(cc2)[C@@H]1O`, the MIC against Staphylococcus aureus [1], against Staphylococcus aureus [2], with Enterococcus faecalis [3], in the test on Enterococcus faecalis [4] and in the test with Enterococcus faecalis [5] was more than 64 µg/mL each time.
For the compound `CCCCCC/C=C/c1cc2ccc1Oc1cc3cc(c1O[C@@H]1O[C@H](CO)[C@@H](O)[C@H](O)[C@H]1O[C@H]1C[C@](C)(N)[C@H](O)[C@H](C)O1)Oc1ccc(cc1)[C@H](O)[C@H](NC(=O)[C@@H](CC(C)C)NC)C(=O)N[C@H](CC(N)=O)C(=O)N[C@@H]3C(=O)N[C@@H]1C(=O)N[C@@H](C(=O)N[C@H](C(=O)O)c3cc(O)cc(O)c3-c3cc1ccc3O)[C@H]2O`, the MIC with Staphylococcus aureus [1], in the test on Staphylococcus aureus [2], with Enterococcus faecalis [3], in the test on Enterococcus faecalis [4] and against Enterococcus faecalis [5] was more than 64 µg/mL in each case.
Consider `CN[C@@H](CC(C)C)C(=O)N[C@@H]1C(=O)N[C@H](CC(N)=O)C(=O)N[C@@H]2C(=O)N[C@@H]3C(=O)N[C@@H](C(=O)N[C@H](C(=O)O)c4cc(O)cc(O)c4-c4cc3ccc4O)[C@@H](O)c3ccc(cc3)Oc3cc2cc(c3O[C@@H]2O[C@H](CO)[C@@H](O)[C@H](O)[C@H]2O[C@H]2C[C@](C)(N)[C@H](O)[C@H](C)O2)Oc2ccc(cc2)[C@@H]1O`, for which the minimum inhibitory concentration (MIC) against Staphylococcus aureus [1] is 8 µg/mL (≈ 5.8 µM); against Staphylococcus aureus [2], 8 µg/mL (≈ 5.8 µM); in the test on Enterococcus faecalis [3], 32 µg/mL (≈ 23.2 µM); with Enterococcus faecalis [4], more than 64 µg/mL; with Enterococcus faecalis [5], more than 64 µg/mL.
Take `CN[C@@H](CC(C)C)C(=O)N[C@@H]1C(=O)N[C@H](CC(N)=O)C(=O)N[C@@H]2C(=O)N[C@@H]3C(=O)N[C@@H](C(=O)N[C@H](C(=O)O)c4cc(O)cc(O)c4-c4cc3ccc4O)[C@@H](O)c3ccc(c(-c4ccc5[nH]ccc5c4)c3)Oc3cc2cc(c3O[C@@H]2O[C@H](CO)[C@@H](O)[C@H](O)[C@H]2O[C@H]2C[C@](C)(N)[C@H](O)[C@H](C)O2)Oc2ccc(cc2)[C@@H]1O`: the minimum inhibitory concentration (MIC) against Staphylococcus aureus [1], against Staphylococcus aureus [2], against Enterococcus faecalis [3], against Enterococcus faecalis [4] and against Enterococcus faecalis [5] was more than 64 µg/mL each time.
Take `CN[C@@H](CC(C)C)C(=O)N[C@@H]1C(=O)N[C@H](CC(N)=O)C(=O)N[C@@H]2C(=O)N[C@@H]3C(=O)N[C@@H](C(=O)N[C@H](C(=O)O)c4cc(O)cc(O)c4-c4cc3ccc4O)[C@@H](O)c3ccc(c(-c4cccc(F)c4)c3)Oc3cc2cc(c3O[C@@H]2O[C@H](CO)[C@@H](O)[C@H](O)[C@H]2O[C@H]2C[C@](C)(N)[C@H](O)[C@H](C)O2)Oc2ccc(cc2)[C@@H]1O`: the MIC against Staphylococcus aureus [1], in the test with Staphylococcus aureus [2], in the test with Enterococcus faecalis [3], in the test with Enterococcus faecalis [4] and with Enterococcus faecalis [5] was more than 64 µg/mL throughout.
On to `CC(=O)NC[C@H]1CN(c2ccc(N3CCOCC3)c(F)c2)C(=O)O1` [LINEZOLID], for which the minimum inhibitory concentration (MIC) against Staphylococcus aureus [2] was found to be 1 µg/mL (≈ 2.96 µM).
Take `CN[C@H](CC(C)C)C(=O)N[C@H]1C(=O)N[C@@H](CC(N)=O)C(=O)N[C@H]2C(=O)N[C@H]3C(=O)N[C@H](C(=O)N[C@H](C(=O)O)c4cc(O)cc(O)c4-c4cc3ccc4O)[C@H](O)c3ccc(c(Cl)c3)Oc3cc2cc(c3O[C@@H]2O[C@H](CO)[C@@H](O)[C@H](O)[C@H]2O[C@H]2C[C@](C)(N)[C@H](O)[C@H](C)O2)Oc2ccc(cc2Cl)[C@H]1O` [VANCOMYCIN]: the MIC is 2 µg/mL (≈ 1.38 µM) against Enterococcus faecalis [3], 8 µg/mL (≈ 5.52 µM) against Enterococcus faecalis [4] and more than 64 µg/mL with Enterococcus faecalis [5].
